The text below walks through data of ChEMBL document CHEMBL5046239, “Development of novel phenoxyalkylpiperidines as high-affinity Sigma-1 (σ1) receptor ligands with potent anti-amnesic effect” (Eur J Med Chem, 2022).

By Ki is commonly meant the dissociation constant of the complex between target and ligand, obtained from inhibition or displacement. A high value points to weaker binding. What is called EC50 is the concentration needed to bring the measured effect to its halfway point.

The source made the active and inactive calls. No cut-off for these calls is given here.

Assay [1] concerns the target Sigma non-opioid intracellular receptor 1 (Cavia porcellus, UniProt Q60492). Description: Displacement of [3H](+)-pentazocine from sigma 1 receptor in guinea pig brain membranes measured after 120 mins by scintillation counting method. The assay is classed as cell membranes, Membrane. (In general: Loss of bound radioactivity is the signal in a displacement assay; it reports binding, not function.)

The target of assay [2] is T1, Sigma intracellular receptor 2 (Rattus norvegicus, UniProt Q5U3Y7).
T1 sequence (Q5U3Y7 whole entry): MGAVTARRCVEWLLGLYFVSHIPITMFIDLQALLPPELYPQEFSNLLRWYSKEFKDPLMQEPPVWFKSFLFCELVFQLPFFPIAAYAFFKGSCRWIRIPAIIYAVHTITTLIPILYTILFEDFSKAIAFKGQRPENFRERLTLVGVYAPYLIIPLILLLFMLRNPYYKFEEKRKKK
Nature of the assay: Displacement of [3H]DTG from sigma 2 receptor in Wistar Han rat liver membranes measured after 120 mins by scintillation counting method. The assay is classed as cell membranes, Membrane.

The test system of assay [3] is MCF7. Nature of the assay: Cytotoxicity against human MCF7 cells assessed as cell viability measured after 48 hrs by MTT assay. It counts as functional, cell-based. As to conditions: MCF7, 48 h. The method, boiled down: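 MCF7 cells grown in DMEM with 10% FBS, glutamine and pen-strep at 37 °C, 5% CO2. Seeded at 25,000 cells/well and dosed the next day at 1–100 μM for 48 h. Solvent controls included. MTT 0.5 mg/mL for 3–4 h, formazan dissolved in DMSO/EtOH, absorbance read at 570/630 nm.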
(Tetrazolium assays rely on reduction of a dye to a coloured formazan, in cell work by metabolically active cells.)

Assay [4] deals with SH-SY5Y. Description: Cytotoxicity against human SH-SY5Y cells assessed as cell viability measured after 48 hrs by MTT assay. It counts as functional, cell-based. Put shortly:
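SH-SY5Y cells grown in MEM/Ham's F12 (1:1) with 10% FBS, glutamine and pen-strep at 37 °C, 5% CO2. Seeded at 25,000 cells/well and dosed the next day at 1–100 μM for 48 h. Solvent controls included. MTT 0.5 mg/mL for 3–4 h, formazan dissolved in DMSO/EtOH, absorbance read at 570/630 nm.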

Assay [5] concerns HepG2. Description: Cytotoxicity against human HepG2 cells assessed as cell viability measured after 48 hrs by MTT assay. The assay is classed as functional, cell-based. As to conditions: HepG2, 48 h. The method, boiled down: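 HepG2 cells grown in MEM with 10% FBS, glutamine, pen-strep and NEAA at 37 °C, 5% CO2. Seeded at 25,000 cells/well and dosed the next day at 1–100 μM for 48 h. Solvent controls (EtOH, DMSO) included. MTT 0.5 mg/mL for 3–4 h, formazan dissolved in DMSO/EtOH, absorbance read at 570/630 nm.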

Assay [6] deals with C6. Nature of the assay: Cytotoxicity against rat C6 cells assessed as cell viability measured after 48 hrs by MTT assay. The assay is classed as functional, cell-based. As to conditions: C6, 48 h.
For assay [7], the system named is Mus musculus. Nature of the assay: Cognitive enhancing effect in dizocilpine induced amnesia Swiss mouse model assessed as reduction in memory impairment at 0.03 to 0.3 mg/kg, ip pretreated for 10 mins followed by dizocilpine addition measured after 20 mins by Y-maze test. The assay is classed as functional, organism-based. The conditions noted are these: dose 0.03-0.3 mg/kg, time 30.0 min. Put shortly: (§1)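 Male Swiss OF-1 mice, 7–9 weeks old, n = 12–16 per group. Test drug given ip in saline 10 min before dizocilpine (0.15 mg/kg ip), which was given 20 min before the Y-maze session or passive avoidance training. NE-100 (1 mg/kg ip) was given at the same time as the test drug where used. Read-outs were Y-maze alternation and step-through latency at 24 h retention. Statistics were ANOVA with Dunnett's test, or Dunn's test for latency.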

Assay [8] has as its system Mus musculus. Description: Cognitive enhancing effect in dizocilpine induced amnesia Swiss mouse model assessed as increase in latency time at 0.03 to 0.3 mg/kg, ip pretreated for 10 mins followed by dizocilpine addition measured after 20 mins by step-through passive avoidance test. It counts as functional, organism-based. The conditions noted are these: dose 0.03-0.3 mg/kg, time 30.0 min. Put shortly: as §1

The subject of assay [9] is Mus musculus. Nature of the assay: Cognitive enhancing effect in dizocilpine induced amnesia Swiss mouse model assessed as reduction in memory impairment at 0.03 to 0.3 mg/kg, ip pretreated for 10 mins followed by dizocilpine addition in presence of NE-100 measured after 20 mins by Y-maze test. It counts as functional, organism-based. As to conditions: dose 0.03-0.3 mg/kg, time 30.0 min. The method, boiled down:
as §1

The subject of assay [10] is Mus musculus. Description: Cognitive enhancing effect in dizocilpine induced amnesia Swiss mouse model assessed as increase in latency time at 0.03 to 0.3 mg/kg, ip pretreated for 10 mins followed by dizocilpine addition in presence of NE-100 measured after 20 mins by step-through passive avoidance test. As to conditions: dose 0.03-0.3 mg/kg, time 30.0 min. It counts as functional, organism-based. The method, boiled down: as §1

Assay [11] concerns Mus musculus. Nature of the assay: Cognitive enhancing effect in dizocilpine induced amnesia Swiss mouse model assessed as reduction in memory impairment at 1 to 10 mg/kg, ip pretreated for 10 mins followed by dizocilpine addition measured after 20 mins by Y-maze test. As to conditions: dose 1-10 mg/kg, time 30.0 min. The assay is classed as functional, organism-based. The method, boiled down: as §1

Assay [12] deals with Mus musculus. Description: Cognitive enhancing effect in dizocilpine induced amnesia Swiss mouse model assessed as increase in latency time at 1 to 10 mg/kg, ip pretreated for 10 mins followed by dizocilpine addition measured after 20 mins by step-through passive avoidance test. It counts as functional, organism-based. As to conditions: dose 1-10 mg/kg, time 30.0 min. Put shortly:
as §1

For assay [13], the system named is Mus musculus. Nature of the assay: Cognitive enhancing effect in dizocilpine induced amnesia Swiss mouse model assessed as reduction in memory impairment at 1 to 10 mg/kg, ip pretreated for 10 mins followed by dizocilpine addition in presence of NE-100 measured after 20 mins by Y-maze test. As to conditions: dose 1-10 mg/kg, time 30.0 min. The assay is classed as functional, organism-based. The method, boiled down: as §1

Assay [14] has as its system Mus musculus. Nature of the assay: Cognitive enhancing effect in dizocilpine induced amnesia Swiss mouse model assessed as increase in latency time at 1 to 10 mg/kg, ip pretreated for 10 mins followed by dizocilpine addition in presence of NE-100 measured after 20 mins by step-through passive avoidance test. As to conditions: dose 1-10 mg/kg, time 30.0 min. The assay is classed as functional, organism-based. Put shortly: as §1

Sigma non-opioid intracellular receptor 1, sequence (Q60492 whole entry): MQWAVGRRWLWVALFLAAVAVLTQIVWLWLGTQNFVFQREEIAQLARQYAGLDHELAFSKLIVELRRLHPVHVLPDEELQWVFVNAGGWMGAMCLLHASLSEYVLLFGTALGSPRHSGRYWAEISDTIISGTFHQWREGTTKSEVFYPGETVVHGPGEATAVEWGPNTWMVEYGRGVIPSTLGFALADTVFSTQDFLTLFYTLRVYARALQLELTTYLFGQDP

As to `COc1ccc(OCCN2CCCC[C@H]2C)cc1`, the figures for the Ki in assay [1] and in [2] were 35.9 nM and 300 nM, respectively.

As for `COc1ccc(OCCCN2[C@H](C)CCC[C@@H]2C)cc1`, the results for the inhibitory constant (Ki) in assay [1] and in assay [2] were 23.5 nM and 52.5 nM, respectively.

In assay [2], `CC1CCN(CCOc2ccc(Cl)cc2)CC1` had a Ki of 239 nM. The concentration giving a half-maximal response (EC50) in assay [3], in assay [4], in assay [5] and in [6] was > 100000 nM throughout. Further, the outcome in assay [7] and in [8] was Active. For the same compound, the outcome in assay [9] and in assay [10] was inactive.

`C[C@@H]1CCC[C@H](C)N1CCCOc1ccc(Cl)cc1`: the Ki in assay [1] turned out to be 4.43 nM; in assay [2], 17.2 nM.

For the compound `CC1(C)CCCC(C)(C)N1CCOc1ccc(Cl)cc1`, the results for the inhibitory constant (Ki) in assay [1] and in [2] were > 5000 nM and 411 nM, respectively. In addition, the concentration for a half-maximal effect (EC50) in assay [6] was > 100000 nM.

Regarding `COc1ccc(OC[C@H](C)N2CCC(C)CC2)cc1`, the Ki in [1] stood at 1.49 nM; in assay [2] it was 723 nM.

Turning to `CC1CCN([C@@H](C)COc2ccc(Cl)cc2)CC1`, the values for the inhibitory constant (Ki) in assay [1] and in assay [2] were 0.34 nM and 186 nM, respectively.

Turning to `COc1ccc(OCCN2C(C)(C)CCCC2(C)C)cc1`, the Ki in assay [1] is > 5000 nM; in [2], 809 nM. Besides, the EC50 in assay [6] was > 100000 nM.

With `C[C@@H]1CCCCN1CCOc1ccc(Cl)cc1`, the Ki in assay [1] was 20.6 nM; in assay [2], 77.8 nM.

On to `COc1ccc(OCCN2CCC(C)CC2)cc1`, for which the Ki in [1] came to 0.89 nM; in assay [2], 170 nM. Besides, the EC50 in assay [3], in assay [4], in assay [5] and in [6] was > 100000 nM each time. The result in [11] and in [12] was Active. Besides, the result in assay [13] and in assay [14] was inactive.

Take `CC1CCN([C@H](C)COc2ccc(Cl)cc2)CC1`: the values for the Ki in assay [1] and in [2] were 1.18 nM and 52.3 nM, respectively. Further, the concentration giving a half-maximal response (EC50) in [6] is > 100000 nM.

With `C[C@@H]1CCC[C@H](C)N1CCOc1ccc(Cl)cc1`, the values for the inhibitory constant (Ki) in assay [1] and in [2] were 59.4 nM and 116 nM, respectively.

Turning to `COc1ccc(OCCN2[C@H](C)CCC[C@@H]2C)cc1`, the Ki in assay [1] is 379 nM; in assay [2] it was 636 nM.

Turning to `C[C@H]1CCCCN1CCOc1ccc(Cl)cc1`, the Ki in assay [1] came to 16.6 nM; in assay [2] it was 69.8 nM.

Take `COc1ccc(OC[C@@H](C)N2CCC(C)CC2)cc1`: the figures for the inhibition constant Ki in assay [1] and in [2] were 1.16 nM and 187 nM, respectively. The EC50 in [6] is > 100000 nM.

For `COc1ccc(OCCN2CCCC[C@@H]2C)cc1`, the Ki is 43.4 nM in [1] and 175 nM in [2].
